ChEMBL document CHEMBL5247578, “Effective synthesis of benzimidazoles-imidazo[1,2-a]pyrazine conjugates: A comparative study of mono-and bis-benzimidazoles for antitumor activity” (Eur J Med Chem, 2019)

Columns and labels:
[1] = test system: SK-OV-3; experiment: Antiproliferative activity against human SK-OV-3 cells assessed as cell growth at 0.00000001 M incubated for 48 hrs by SRB assay relative to control; assay type: functional; conditions: dose 10 nM, read-out: Activity
[2] = test system: NCI-H23; experiment: Antiproliferative activity against human NCI-H23 cells assessed as cell growth at 0.0001 M incubated for 48 hrs by SRB assay relative to control; assay type: functional; conditions: read-out: Activity
[3] = test system: MCF7; experiment: Antiproliferative activity against human MCF7 cells assessed as cell growth at 0.0000001 M incubated for 48 hrs by SRB assay relative to control; assay type: functional; conditions: dose 100 nM, read-out: Activity
[4] = test system: MOLT-4; experiment: Antiproliferative activity against human MOLT-4 cells assessed as cell growth at 0.0001 M incubated for 48 hrs by SRB assay relative to control; assay type: functional; conditions: read-out: Activity
[5] = test system: OVCAR-8; experiment: Antiproliferative activity against human OVCAR-8 cells assessed as cell growth at 0.000001 M incubated for 48 hrs by SRB assay relative to control; assay type: functional; conditions: read-out: Activity
[6] = test system: T47D; experiment: Antiproliferative activity against human T47D cells assessed as cell growth at 0.000001 M incubated for 48 hrs by SRB assay relative to control; assay type: functional; conditions: read-out: Activity
[7] = test system: NCI-H522; experiment: Growth inhibition against human NCI-H522 cells assessed as total growth inhibitory concentration incubated for 48 hrs by sulforhodamine B assay; assay type: functional
[8] = test system: MDA-MB-468; experiment: Antiproliferative activity against human MDA-MB-468 cells assessed as cell growth at 0.000001 M incubated for 48 hrs by SRB assay relative to control; assay type: functional; conditions: read-out: Activity
[9] = test system: DU-145; experiment: Antiproliferative activity against human DU-145 cells assessed as cell growth inhibition by measuring lethal concentration incubated for 48 hrs by sulforhodamine B assay; assay type: functional; conditions: read-out: LC50 (the source's name)
[10] = test system: HCT-116; experiment: Antiproliferative activity against human HCT-116 cells assessed as cell growth at 0.0001 M incubated for 48 hrs by SRB assay relative to control; assay type: functional; conditions: read-out: Activity
In short: (§1)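 NCI-60 five-dose screen (10^-4 to 10^-8 M). Cells grown in RPMI 1640 with 5% FBS and 2 mM L-glutamine, plated at 5,000-40,000 cells/well and preincubated 24 h. Drug given from DMSO stock, then 48 h at 37 °C, 5% CO2. For adherent lines, cells fixed with cold TCA, SRB-stained and read at 515 nm. Percent growth taken against time-zero and untreated control.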

[11] = test system: DU-145; experiment: Growth inhibition against human DU-145 cells incubated for 48 hrs by sulforhodamine B assay; assay type: functional
[12] = test system: OVCAR-8; experiment: Growth inhibition against human OVCAR-8 cells assessed as total growth inhibitory concentration incubated for 48 hrs by sulforhodamine B assay; assay type: functional
[13] = test system: A549; experiment: Antiproliferative activity against human A549 cells assessed as cell growth at 0.0000001 M incubated for 48 hrs by SRB assay relative to control; assay type: functional; conditions: dose 100 nM, read-out: Activity
In short: (§2)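 NCI-60 five-dose screen over 10^-4–10^-8 M (10-fold dilutions). Cells grown in RPMI 1640 with 5% FBS and 2 mM L-glutamine, seeded at 5,000–40,000 cells/well and preincubated 24 h. Drug from DMSO stock, 48 h at 37 °C, 5% CO2. Adherent cells TCA-fixed and stained with 0.4% SRB; A515 read. Percent growth = (Ti−Tz)/(C−Tz)×100, or (Ti−Tz)/Tz×100 when Ti<Tz.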

[14] = test system: UACC-257; experiment: Antiproliferative activity against human UACC-257 cells assessed as cell growth at 0.000001 M incubated for 48 hrs by SRB assay relative to control; assay type: functional; conditions: read-out: Activity
[15] = test system: HL-60; experiment: Growth inhibition against human HL-60 cells assessed as total growth inhibitory concentration incubated for 48 hrs by sulforhodamine B assay; assay type: functional
[16] = test system: COLO 205; experiment: Antiproliferative activity against human COLO 205 cells assessed as cell growth at 0.00000001 M incubated for 48 hrs by SRB assay relative to control; assay type: functional; conditions: dose 10 nM, read-out: Activity; in short: as §2
[17] = test system: DU-145; experiment: Antiproliferative activity against human DU-145 cells assessed as cell growth at 0.0001 M incubated for 48 hrs by SRB assay relative to control; assay type: functional; conditions: read-out: Activity; in short: as §1
[18] = test system: ACHN; experiment: Antiproliferative activity against human ACHN cells assessed as cell growth at 0.00000001 M incubated for 48 hrs by SRB assay relative to control; assay type: functional; conditions: dose 10 nM, read-out: Activity; in short: as §2
[19] = test system: SN12C; experiment: Antiproliferative activity against human SN12C cells assessed as cell growth at 0.00001 M incubated for 48 hrs by SRB assay relative to control; assay type: functional; conditions: read-out: Activity
[20] = test system: T47D; experiment: Antiproliferative activity against human T47D cells assessed as cell growth at 0.0001 M incubated for 48 hrs by SRB assay relative to control; assay type: functional; conditions: read-out: Activity
[21] = test system: NCI-H23; experiment: Antiproliferative activity against human NCI-H23 cells assessed as cell growth inhibition by measuring lethal concentration incubated for 48 hrs by sulforhodamine B assay; assay type: functional; conditions: read-out: LC50 (the source's name)
[22] = test system: SF-295; experiment: Growth inhibition against human SF-295 cells incubated for 48 hrs by sulforhodamine B assay; assay type: functional
[23] = test system: Calf thymus DNA; experiment: Binding affinity to calf thymus DNA assessed as DNA intercalation by measuring change in melting temperature at 10 uM by thermal denaturation assay; assay type: nucleic-acid assay; conditions: Bos taurus
[24] = test system: HOP-92; experiment: Antiproliferative activity against human HOP-92 cells assessed as cell growth at 0.0000001 M incubated for 48 hrs by SRB assay relative to control; assay type: functional; conditions: dose 100 nM, read-out: Activity; in short: as §1
[25] = test system: OVCAR-3; experiment: Antiproliferative activity against human OVCAR-3 cells assessed as cell growth at 0.00000001 M incubated for 48 hrs by SRB assay relative to control; assay type: functional; conditions: dose 10 nM, read-out: Activity
[26] = test system: NCI-H522; experiment: Antiproliferative activity against human NCI-H522 cells assessed as cell growth at 0.000001 M incubated for 48 hrs by SRB assay relative to control; assay type: functional; conditions: read-out: Activity
[27] = test system: MOLT-4; experiment: Antiproliferative activity against human MOLT-4 cells assessed as cell growth at 0.0000001 M incubated for 48 hrs by SRB assay relative to control; assay type: functional; conditions: dose 100 nM, read-out: Activity
[28] = test system: IGROV-1; experiment: Antiproliferative activity against human IGROV-1 cells assessed as cell growth inhibition by measuring lethal concentration incubated for 48 hrs by sulforhodamine B assay; assay type: functional; conditions: read-out: LC50 (the source's name)
[29] = test system: MOLT-4; experiment: Growth inhibition against human MOLT-4 cells assessed as total growth inhibitory concentration incubated for 48 hrs by sulforhodamine B assay; assay type: functional
[30] = test system: A549; experiment: Antiproliferative activity against human A549 cells assessed as cell growth at 0.00000001 M incubated for 48 hrs by SRB assay relative to control; assay type: functional; conditions: dose 10 nM, read-out: Activity; in short: as §2
[31] = test system: T47D; experiment: Antiproliferative activity against human T47D cells assessed as cell growth inhibition by measuring lethal concentration incubated for 48 hrs by sulforhodamine B assay; assay type: functional; conditions: read-out: LC50 (the source's name)
In short: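 NCI-60 five-dose screen (10^-4 to 10^-8 M, 10-fold dilutions; DMSO stocks). Cells in RPMI 1640 with 5% FBS and 2 mM L-glutamine, preincubated 24 h, then exposed 48 h at 37 °C, 5% CO2. Fixed with cold TCA, stained with 0.4% SRB, absorbance read at 515 nm. Time-zero plates used as reference. LC50 taken from [(Ti-Tz)/Tz]×100 […].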

[32] = test system: MDA-MB-468; experiment: Antiproliferative activity against human MDA-MB-468 cells assessed as cell growth at 0.0001 M incubated for 48 hrs by SRB assay relative to control; assay type: functional; conditions: read-out: Activity
[33] = test system: COLO 205; experiment: Antiproliferative activity against human COLO 205 cells assessed as cell growth at 0.000001 M incubated for 48 hrs by SRB assay relative to control; assay type: functional; conditions: read-out: Activity; in short: as §2

| Structure (SMILES) | growth at 0.01 µM [1] | growth at 100 µM [2] | growth at 0.1 µM [3] | growth at 100 µM [4] | growth at 1 µM [5] | growth at 1 µM [6] | TGI [7] | growth at 1 µM [8] | CC50 [9] | growth at 100 µM [10] | GI50 [11] | TGI [12] | growth at 0.1 µM [13] | growth at 1 µM [14] | TGI [15] | growth at 0.01 µM [16] | growth at 100 µM [17] | growth at 0.01 µM [18] | growth at 10 µM [19] | growth at 100 µM [20] | other results |
| --- | --- | --- | --- | --- | --- | --- | --- | --- | --- | --- | --- | --- | --- | --- | --- | --- | --- | --- | --- | --- | --- |
| COc1ccc(-c2cn3ccnc3c(-c3ccc4ncn(C5CCCCC5)c4c3)n2)cc1 | 87% | 22% | 92% | 22% | 92% | 45% | 6.15 µM | 47% | > 100 µM | -29% | 1.07 µM | > 100 µM | 103% | 69% | 5.05 µM | 96% | 17% | 93% | 16% | -21% | CC50 [21]: > 100 µM; GI50 [22]: 0.361 µM; ΔTm [23]: 22 °C; growth at 0.1 µM [24]: 94%; growth at 0.01 µM [25]: 100%; growth at 1 µM [26]: 28%; growth at 0.1 µM [27]: 109%; CC50 [28]: > 100 µM; TGI [29]: > 100 µM; growth at 0.01 µM [30]: 102%; CC50 [31]: > 100 µM; growth at 100 µM [32]: 10%; growth at 1 µM [33]: 76% |
| c1ccc(Cn2cnc3ccc(-c4nc(-c5ccc6c(c5)ncn6C5CCCCC5)cn5ccnc45)cc32)cc1 | 84% | -79% | 90% | 4% | 102% | 61% | 5.09 µM | 89% | > 100 µM | -33% | 3.04 µM | 6.54 µM | 109% | 112% | 6.65 µM | 95% | -8% | 96% | -32% | 9% | CC50 [21]: 1.33 µM; GI50 [22]: 1.42 µM; ΔTm [23]: 12 °C; growth at 0.1 µM [24]: 98%; growth at 0.01 µM [25]: 101%; growth at 1 µM [26]: 88%; growth at 0.1 µM [27]: 114%; CC50 [28]: > 100 µM; TGI [29]: > 100 µM; growth at 0.01 µM [30]: 105%; CC50 [31]: > 100 µM; growth at 100 µM [32]: -7%; growth at 1 µM [33]: 92% |
